Reference: ChEMBL document CHEMBL3102712, “Targeting the Warburg Effect in cancer; relationships for 2-arylpyridazinones as inhibitors of the key glycolytic enzyme 6-phosphofructo-2-kinase/2,6-bisphosphatase 3 (PFKFB3)” (Bioorg Med Chem, 2014)
pIC50: −log10 of the molar value. Active and inactive are the calls of the source. The rule behind the calls is not given here.

Columns and labels:
[1] = biological target: T1, 6-phosphofructo-2-kinase/fructose-2,6-bisphosphatase 3 (Homo sapiens, UniProt Q16875); test: Inhibition of human recombinant GST-tagged PFKFB3 expressed in Escherichia coli BL21(DE3) using fructose 6-phosphate as substrate preincubated for 30 mins before substrate addition measured after 60 mins by kinase-glo assay
T1 sequence (Q16875 whole entry): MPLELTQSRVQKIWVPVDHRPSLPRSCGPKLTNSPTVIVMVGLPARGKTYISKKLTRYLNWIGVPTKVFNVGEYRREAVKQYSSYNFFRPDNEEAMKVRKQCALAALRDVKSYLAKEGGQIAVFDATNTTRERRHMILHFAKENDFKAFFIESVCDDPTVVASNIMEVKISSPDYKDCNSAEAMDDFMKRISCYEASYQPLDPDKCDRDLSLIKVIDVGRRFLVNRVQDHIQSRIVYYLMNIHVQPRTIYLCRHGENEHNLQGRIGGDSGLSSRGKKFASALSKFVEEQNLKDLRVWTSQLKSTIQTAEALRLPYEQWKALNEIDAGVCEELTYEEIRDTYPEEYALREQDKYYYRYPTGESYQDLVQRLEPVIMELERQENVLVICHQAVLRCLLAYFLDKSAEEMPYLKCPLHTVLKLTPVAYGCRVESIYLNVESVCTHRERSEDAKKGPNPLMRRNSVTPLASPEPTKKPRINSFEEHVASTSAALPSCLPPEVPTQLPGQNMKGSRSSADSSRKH
Summary of the method: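 GST-tagged human PFKFB3 was purified on glutathione sepharose. The compound was preincubated with enzyme for 30 min at 30 °C in 40 mM Tris pH 7.5, 20 mM MgCl2, 0.1 mg/mL BSA. ATP and F6P were then added in buffer containing 25 µM ATP and 1.25 mM F6P, for 60 min at 30 °C. Remaining ATP was read by Kinase-Glo luminescence. IC50 came from nonlinear regression, mean ± SD of ≥3 independent experiments.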

[2] = biological target: T1, 6-phosphofructo-2-kinase/fructose-2,6-bisphosphatase 3; test: Inhibition of PFKFB3-mediated glycolysis in human MDA-MB-231 cells assessed as extracellular acidification rate at 10 uM after 60 mins; format: cell-based
Summary of the method: (§1)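 MDA-MB-231 cells were seeded at 15,000/well for 24 h, then switched to assay medium in an XF24 analyzer. After 2 baseline readings, compound (10 µM) was injected and ECAR tracked for 2 h. 2-Deoxyglucose (100 mM) was then injected as positive control and ECAR followed 32 min more. ECAR was expressed as % of baseline, with protein measured by BCA after RIPA lysis; n = 3.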

[3] = biological target: T1, 6-phosphofructo-2-kinase/fructose-2,6-bisphosphatase 3; test: Inhibition of PFKFB3 (unknown origin)
[4] = Solubility of the compound; format: physicochemical
[5] = biological target: T1, 6-phosphofructo-2-kinase/fructose-2,6-bisphosphatase 3; test: Inhibition of PFKFB3 in human HeLa cells assessed as reduction of lactate secretion at IC50 after 8 hrs; format: cell-based
[6] = biological target: T1, 6-phosphofructo-2-kinase/fructose-2,6-bisphosphatase 3; test: Inhibition of PFKFB3 in human HeLa cells assessed as reduction of fructose 2,6-bisphosphate level at IC50 after 8 hrs; format: cell-based
[7] = biological target: T1, 6-phosphofructo-2-kinase/fructose-2,6-bisphosphatase 3; test: Inhibition of PFKFB3-mediated glycolysis in human MDA-MB-231 cells assessed as extracellular acidification rate at 10 uM after 2 hrs; format: cell-based; summary of the method: as §1
[8] = biological target: T1, 6-phosphofructo-2-kinase/fructose-2,6-bisphosphatase 3; settings: 250 uM

Structure (SMILES)	pIC50 [1]	other results
CC(=O)c1nnn(-c2cnn(Cc3ccccc3)c(=O)c2)c1C	< 2.00	
CC(=O)c1nnn(-c2cnn(-c3ccccc3)c(=O)c2C(C)C)c1C	< 3.30	
CC(=O)c1nnn(-c2cnn(CCCc3ccccc3)c(=O)c2Br)c1C	4.96	inhibition [2]: 30%
O=C(c1ccncc1)c1cc2c(ccc3ccccc32)[nH]1		pIC50 [3]: < 3.00; solubility [4]: Insoluble
CC(=O)c1nnn(-c2cnn(CCc3ccccc3)c(=O)c2Br)c1C	5.59	
CC(=O)c1nnn(-c2cnn(-c3ccc(C#N)cc3)c(=O)c2Br)c1C	5.08	
NC(=O)CNc1cnn(-c2ccccc2)c(=O)c1Br	< 3.00	
O=c1c(-c2ccc(O)cc2)coc2c(O)c(O)ccc12		inhibition [5]: > 30%; inhibition [6]: 40%
CC(=O)c1nnn(-c2cnn(-c3ccccc3)c(=O)c2Cl)c1C	4.59	
O=c1c(Br)c(N2CCOCC2)cnn1-c1ccccc1	< 3.00	
CC(=O)c1nnn(-c2cnn(Cc3ccc(I)cc3)c(=O)c2Br)c1C	5.06	
O=c1c(Br)c(N2CC3(COC3)C2)cnn1-c1ccccc1	< 3.00	
CC(=O)c1nnn(-c2cnn(Cc3ccccc3)c(=O)c2Br)c1C	5.47	
O=C(O)c1ccc(NS(=O)(=O)c2cccc3ccccc23)cc1O	4.57	pIC50 [3]: 4.57
O=C(/C=C/c1cccnc1)c1ccncc1		pIC50 [3]: 4.60; inhibition [7]: inactive
CC(=O)c1nnn(-c2cnn(-c3ccccc3)c(=O)c2Br)c1C	5.13	inhibition [7]: inactive
CC(=O)c1nnn(-c2cnn(-c3ccc(OC(F)(F)F)cc3)c(=O)c2Br)c1C	5.04	inhibition [2]: 30%
N#Cc1cccc2c1CCN(c1cnn(-c3ccccc3)c(=O)c1Br)C2	< 3.30	
CC(=O)c1nnn(-c2cnn(-c3ccc(Cl)cc3)c(=O)c2Br)c1C	5.15	inhibition [2]: 30%
CCOC(=O)c1cn(-c2cnn(-c3ccccc3)c(=O)c2N2CC3(COC3)C2)nn1	4.26	
CC(=O)c1nnn(-c2cnn(-c3cncnc3)c(=O)c2Br)c1C	5.02	inhibition [2]: 30%
O=c1c(Br)c(NCC2CCCO2)cnn1-c1ccccc1 (stereo unspecified)	< 3.00	
CC(=O)c1nnn(-c2cnn(-c3ccccc3)c(=O)c2I)c1C	4.89	
CCOc1c(-n2nnc(C(C)=O)c2C)cnn(-c2ccccc2)c1=O	< 3.00	
O=C(/C=C/c1ccc2ccccc2n1)c1ccncc1	< 3.00	inhibition [8]: 26%
CC(=O)c1nnn(-c2cnn(Cc3ccc(NCCN(C)C)cc3)c(=O)c2Br)c1C	< 3.30	
